# Measurements from ChEMBL document CHEMBL1138206, “Lead compounds for antimalarial chemotherapy: purine base analogs discriminate between human and P. falciparum 6-oxopurine phosphoribosyltransferases” (J Med Chem, 2006).
# Active and inactive are the calls of the source. The rule behind the calls is not given here.
# Key:
# [1] = Inhibition of Plasmodium falciparum HGXPRT at pH 7.4
# Plasmodium falciparum [2] = assay: Antiplasmodial activity against Plasmodium falciparum 3D7; format: functional, organism-based
# Procedure, shortened: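 P. falciparum 3D7 kept in erythrocyte culture. Triplicate cultures exposed to a range of purine base concentrations for 48 h, without radiolabel. Giemsa-stained blood smears examined by light microscopy to determine parasitemia. IC50 taken as the inhibition of growth, from counts of viable parasites.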
# Plasmodium falciparum [3] = assay: Inhibition of [3H]hypoxanthine uptake in Plasmodium falciparum 3D7; format: functional, organism-based; conditions: 3D7, 48 h
# Plasmodium falciparum [4] = tested on: Plasmodium falciparum
# Plasmodium falciparum [5] = tested on: Plasmodium falciparum; remark: listed apart in the source
# Plasmodium falciparum [6] = assay: Inhibition of [3H]hypoxanthine uptake into Plasmodium falciparum 3D7 at 130 uM; format: functional, organism-based
# Plasmodium falciparum [7] = assay: Antimalarial activity against Plasmodium falciparum 3D7 at 130 uM; format: functional, organism-based
# Plasmodium falciparum [8] = assay: Inhibition of [3H]hypoxanthine uptake into Plasmodium falciparum 3D7 at 120 uM; format: functional, organism-based
# Plasmodium falciparum [9] = assay: Antimalarial activity against Plasmodium falciparum 3D7 at 120 uM; format: functional, organism-based
# Plasmodium falciparum [10] = assay: Inhibition of [3H]hypoxanthine uptake into Plasmodium falciparum 3D7 at 125 uM; format: functional, organism-based
# Plasmodium falciparum [11] = assay: Antimalarial activity against Plasmodium falciparum 3D7 at 125 uM; format: functional, organism-based
# [12] = Inhibition of Toxoplasma gondii 6 oxopurine phosphoribosyl transferase
# Plasmodium falciparum [13] = assay: Antimalarial activity against Plasmodium falciparum; format: functional, organism-based
# Procedure, shortened: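 P. falciparum 3D7, a laboratory-adapted isolate, was kept in erythrocyte culture. Triplicate cultures were exposed to a range of purine base concentrations with 0.5 µCi/well [3H]hypoxanthine for 48 h, and label incorporation into nucleic acids was measured. Parallel cultures without label were run for 48 h, and parasitemia was read on Giemsa-stained smears by light microscopy. IC50 was derived for each read-out.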
# Sphi609 [14] = assay: Inhibition of Escherichia coli Sphi609 cells expressing Plasmodium falciparum HGXPRT; format: functional, cell-based
# Sphi609 [15] = assay: Inhibition of Escherichia coli Sphi609 cells expressing human HGPRT; format: functional, cell-based
# Plasmodium chabaudi = assay: Inhibition of Plasmodium chabaudi 6 oxopurine phosphoribosyl transferase
# Plasmodium lophurae = assay: Inhibition of Plasmodium lophurae 6 oxopurine phosphoribosyl transferase
# [16] = substrate: Nc1nc2[nH]cnc2c(=O)[nH]1; conditions: Homo sapiens
# [17] = substrate: Nc1nc2[nH]cnc2c(=S)[nH]1; conditions: Homo sapiens
# [18] = substrate: O=c1[nH]cnc2nc[nH]c12; conditions: Homo sapiens
# [19] = substrate: Oc1ncnc2[nH]ncc12; conditions: Homo sapiens
# [20] = substrate: Sc1ncnc2nc[nH]c12; conditions: Homo sapiens
# [21] = substrate: Nc1nc(O)c2[nH]nnc2n1; conditions: Homo sapiens
# [22] = substrate: Nc1nc2[nH]cnc2c(=O)[nH]1; conditions: Homo sapiens; remark: listed apart in the source
# [23] = substrate: Nc1nc2[nH]cnc2c(=S)[nH]1; conditions: Homo sapiens; remark: listed apart in the source
# [24] = substrate: O=c1[nH]cnc2nc[nH]c12; conditions: Homo sapiens; remark: listed apart in the source
# [25] = substrate: Oc1ncnc2[nH]ncc12; conditions: Homo sapiens; remark: listed apart in the source
# [26] = substrate: Sc1ncnc2nc[nH]c12; conditions: Homo sapiens; remark: listed apart in the source
Molecule,IC50 (Plasmodium falciparum [2]) [µM],IC50 (Plasmodium falciparum [3]) [µM],Km (Plasmodium falciparum [4]) [µM],Km (Plasmodium falciparum [5]) [µM],further results
O=c1[nH]c(=O)c2nn[nH]c2[nH]1,–,–,–,–,Ki [1]: ≥ 100 µM
O=c1[nH]cnc2[nH]nnc12,38,90,145,25.6,–
O=c1[nH]c(=O)c2nc[nH]c2[nH]1,–,–,420,189,Activity (Plasmodium falciparum [6]): inactive; Activity (Plasmodium falciparum [7]): inactive
O=c1[nH]c(=S)c2nc[nH]c2[nH]1,–,–,–,82,Activity (Plasmodium falciparum [8]): inactive; Activity (Plasmodium falciparum [9]): inactive
O=c1[nH]c(S)nc2[nH]cnc12,–,–,–,–,Activity (Plasmodium falciparum [10]): inactive; Activity (Plasmodium falciparum [11]): inactive
Nc1nc2ncnc-2c[nH]1 [2-AMINOPURINE],–,–,–,–,Ki [12]: 60 µM
Nc1nc(Cl)c2nc[nH]c2n1 [6-CHLOROGUANINE],10,67,–,176,–
Nc1nc(O)c2[nH]nnc2n1 [8-AZAGUANINE],18,6.6,26.6,12.6,–
Oc1ncnc2[nH]ncc12 [ALLOPURINOL],–,≥ 150,11.7,10.5,Activity (Plasmodium falciparum [13]): inactive
Nc1nc2[nH]cnc2c(=O)[nH]1 [GUANINE],60,35.3,1.4,0.83,–
O=c1[nH]cnc2nc[nH]c12 [HYPOXANTHINE],–,4.2,0.9,0.07,–
Sc1ncnc2nc[nH]c12 [MERCAPTOPURINE ANHYDROUS],2,1.3,1.6,0.02,Activity (Sphi609 [14]): Active; Activity (Sphi609 [15]): Active; Activity (Plasmodium chabaudi): Active; Activity (Plasmodium lophurae): Active
Nc1nc2[nH]cnc2c(=S)[nH]1 [THIOGUANINE],10,21.3,1.9,0.75,Activity (Sphi609 [14]): Active; Activity (Sphi609 [15]): Active; Activity (Plasmodium chabaudi): Active; Activity (Plasmodium lophurae): Active
"Hypoxanthine-guanine phosphoribosyltransferase (Homo sapiens), P00492 (protein) MATRSPGVVISDDEPGYDLDLFCIPNHYAEDLERVFIPHGLIMDRTERLARDVMKEMGGHHIVALCVLKGGYKFFADLLDYIKALNRNSDRSIPMTVDFIRLKSYCNDQSTGDIKVIGGDDLSTLTGKNVLIVEDIIDTGKTMQTLLSLVRQYNPKMVKVASLLVKRTPRSVGYKPDFVGFEIPDKFVVGYALDYNEYFRDLNHVCVISETGKAKYKA",–,–,–,–,Km [16]: 1.9 µM; Km [17]: 5.9 µM; Km [18]: 3.1 µM; Km [19]: 135 µM; Km [20]: 3 µM; Km [21]: 72 µM; Km [22]: 1.9 µM; Km [23]: 1.7 µM; Km [24]: 3.4 µM; Km [25]: 47.9 µM; Km [26]: 1.15 µM
